Bioassay records: PubChem, several laboratories
RGS4 act: RGS4 potentiation or activation | HEK293 M3R/inducible RGS4, carbachol calcium flux Fluo4; stronger effect = lower value | B-score at 10 µM | actives 0.92% (n = 310,000) | AID 463111;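 active = B-score of the integrated calcium signal more than 4 SD below the library mean, with starting fluorescence not abnormally high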;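 also: negative B-score means reduced calcium response which marks RGS4 activation or potentiation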
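test system = M3R-expressing HEK293 line, RGS4 induced by doxycycline | probe or stimulus = carbachol at ECmax as muscarinic agonist stimulus | timing = dye loading 30 min 37 °C, buffer rest 30 min RT | signal = calcium dye Fluo4 fluorescence | evaluation = B score from integrated fluorescence ratio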
RGS4 block: human RGS4 inhibition | P49798 | HEK293 M3R/RGS4 inducible, Fluo-4 calcium flux; stronger effect = higher value; triggered by carbachol at its EC20 | B-score at 10 µM | actives 0.45% (n = 310,000);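 active = B-score, a plate-corrected calcium signal, over three deviations above library mean, with baseline fluorescence within five deviations of library mean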;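 also: RGS4 expression induced by doxycycline in cells with stable M3 receptor; B-score is computed from the integrated fluorescence ratio over baseline after carbachol; higher B-score means a larger calcium signal and so more RGS4 inhibition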
Target sequence (P49798 whole entry, looked up): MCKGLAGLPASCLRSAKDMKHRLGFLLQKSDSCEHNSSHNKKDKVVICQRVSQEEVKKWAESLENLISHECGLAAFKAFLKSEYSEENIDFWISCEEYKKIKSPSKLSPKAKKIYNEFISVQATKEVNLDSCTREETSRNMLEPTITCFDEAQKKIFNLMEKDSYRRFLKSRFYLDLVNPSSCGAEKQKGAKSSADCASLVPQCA
MrgX1 agonist: agonists of human MrgX1 receptor. Q96LB2. MrgX1-HEK293 cells, Fluo-4 calcium fluorescence, agonist mode; stronger effect = higher value. B-score at 10 µM. actives 0.44% (n = 310,000);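 active = calcium response B-score plate-corrected fluorescence ratio at least 3 library SD, with starting fluorescence B-score inside 5 SD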
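Test system: HEK293 cells stably expressing human MrgX1 receptor; amount: 15,000 cells per well; doses: compound delivered in addition one of three; times: overnight plating before 1 h dye loading; detection: Fluo-4 NW calcium-flux fluorescence, kinetic read; read-out basis: B-scored fluorescence response ratio; controls: positive and negative controls per plate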
MrgX1 PAM: allosterically activates human MrgX1 receptor signaling; AID 588675; MrgX1-HEK293, Fluo-4 calcium flux, FDSS; stronger effect = higher value; actives 0.63% (n = 310,000); B-score at 10 µM; Q96LB2;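 active = plate-corrected calcium response at least 3 library SD above typical, normal starting fluorescence, not activating the receptor alone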;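 also: compound read alongside a low EC10 to EC30 dose of BAM8-22 agonist; peak minus trough fluorescence over baseline measured at the second addition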
MrgX1 antag: blocks BAM8-22 activation of human MrgX1 receptor | B-score at 10 µM | Q96LB2 | MRGX1-HEK293 calcium flux, Fluo-4, BAM8-22 antagonism; stronger effect = lower value | actives 1.3% (n = 310,000);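 active = calcium-response B-score plate-corrected more than 3 library SD below zero, starting fluorescence within 5 deviations, no agonist response on first addition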;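 also: peak minus trough fluorescence over baseline after final BAM8-22 challenge near maximal dose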
PHOSPHO1 inh: blocks human PHOSPHO1 phosphatase activity. actives 1.1% (n = 290,000). AID 1565. inhibition, % at 13.3 µM. Q8TCT1. recombinant PHOSPHO1, absorbance phosphatase assay; in the data active = inhibition above about 60%
Target sequence (Q8TCT1 whole entry, looked up): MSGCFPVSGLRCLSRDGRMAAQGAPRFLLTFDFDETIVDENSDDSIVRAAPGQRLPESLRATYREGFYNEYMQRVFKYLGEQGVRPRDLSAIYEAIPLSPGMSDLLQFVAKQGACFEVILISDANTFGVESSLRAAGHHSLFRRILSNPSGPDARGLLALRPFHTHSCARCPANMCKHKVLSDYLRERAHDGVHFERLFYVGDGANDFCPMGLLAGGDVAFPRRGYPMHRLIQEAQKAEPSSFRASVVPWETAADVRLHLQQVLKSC
MrgX1 antag conf: confirmation of human MrgX1 receptor antagonists; shares compounds with MrgX1 antag; MrgX1-HEK293, BAM8-22 calcium flux, Fluo-4; stronger effect = lower value; remaining BAM8-22 calcium response % of control (stronger effect = lower value), % at 10 µM; actives 19% (n = 2,300); AID 602420;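 active = remaining agonist calcium response no higher than 100% minus 3 SD of agonist-only control wells, with starting fluorescence near control levels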;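 also: agonist BAM8-22 given at a near maximal EC90 to ECmax level; peak minus minimum fluorescence divided by baseline after agonist addition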
HEK293 Ca flux: MrgX1 antagonist counter-screen hit in parental HEK293 cells; shares compounds with MrgX1 antag; Fluo-4 calcium fluorescence, FDSS; fluorescence ratio F(max-min)/F0 at 10 µM; actives 2% (n = 4,000); AID 624111;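 active = duplicate-averaged calcium fluorescence ratio at least three times the standard deviation of buffer wells, a nonspecific response in parental cells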
HEK293 Ca counter: activity in parental HEK293 cells without MrgX1. shares compounds with MrgX1 antag. parental HEK293 calcium flux, Fluo-4 fluorescence ratio; stronger effect = higher value. fluorescence ratio F(max-min)/F0 at 10 µM. actives 0.4% (n = 4,000). AID 624114;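 active = calcium fluorescence ratio, averaged over duplicates, at least 3 SD of the buffer-well ratio, meaning a nonspecific response in receptor-free cells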;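 also: untransfected parental HEK293 lacking MrgX1 used as counterscreen for MrgX1 allosteric activators; fluorescence change taken during the second addition on a kinetic imager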
HEK293 Ca cntr2: MrgX1 activator counter-screen hit in parental HEK293 cells. AID 624115. shares compounds with MrgX1 antag. fluorescence ratio F(max-min)/F0 at 10 µM. Fluo-4 calcium fluorescence (FDSS); stronger effect = higher value. actives 8.7% (n = 4,000);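 active = calcium fluorescence ratio at least three times the spread of buffer wells, meaning a non-specific response in parental cells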
Numbers without * were called inactive; i = inactive; nt = no result shown. In the library only some 4.5% were active in any assay of this set; here they are far more common.

SMILES | RGS4 act | RGS4 block | MrgX1 agonist | MrgX1 PAM | MrgX1 antag | PHOSPHO1 inh | MrgX1 antag conf | HEK293 Ca flux | HEK293 Ca counter | HEK293 Ca cntr2
Cn1cnnc1SCCC(=O)Nc1ccc(Cl)cc1 | i | i | i | i | -5.8* | 7 | i | i | i | i
COc1ccc(NS(=O)(=O)c2ccc(C(=O)N3CCN(Cc4ccccc4)CC3)cc2)cc1 | i | i | i | i | -5.9* | 28 | i | i | i | i
O=C(Nc1ccc(F)c(Cl)c1)c1cncs1 | i | i | i | i | i | 20 | nt | nt | nt | nt
N#CCn1c(CN2CCCC2)nc2ccccc2c1=O | i | i | i | i | i | 22 | nt | nt | nt | nt
O=C(CNc1cccc(S(=O)(=O)N2CCOCC2)c1)Nc1ccccc1F | i | i | i | i | -5.1* | -6 | i | i | i | i
NNc1nc(Nc2ccccc2)nc(Nc2ccccc2)n1 | i | i | i | i | i | 37 | nt | nt | nt | nt
Cc1cc2oc(=O)cc(CN3CCN(S(=O)(=O)c4ccc5c(c4)OCCO5)CC3)c2cc1C | i | i | i | i | -8.6* | 12 | i | i | i | i
CC1(C(=O)NCCN2CCOCC2)C=CC2(CCCCC2)N1C(=O)c1ccccc1 (stereo not drawn) | i | i | i | i | -6.8* | 26 | 83%* | i | i | i
CSc1ccccc1NC(=O)CCn1c(=O)sc2ccccc21 | i | i | i | i | -6.3* | -2 | i | i | i | i
COc1ccc(C(=O)N2CCOC2CNC(=O)C(=O)NCc2ccc(F)cc2)cc1 (stereo not drawn) | i | i | i | i | -5.1* | 19 | i | i | i | i
Cn1ccnc1SCC(=O)NC1CC1 | i | i | i | i | i | 30 | nt | nt | nt | nt
COc1cc(NC(=O)c2cc3ccccc3cc2O)c(OC)cc1Cl | i | i | i | i | i | 15 | nt | nt | nt | nt
COc1ccc2c(Cl)c(C(=O)NN3CCN(C)CC3)sc2c1 | i | i | i | i | i | 26 | nt | nt | nt | nt
CC1=CC(=O)C(C(C)C)=C/C1=N/OS(=O)(=O)c1ccccc1 | -8.2* | i | i | i | -14* | 0 | i | i | i | i
COC(=O)C1=C(C)NC(=O)C1(NC(=O)c1cccnc1)C(F)(F)F (stereo not drawn) | i | i | i | i | i | -7 | nt | nt | nt | nt
O=C(Nc1cccc(F)c1)/C(=C\c1cccnc1)NC(=O)c1ccco1 | i | i | i | i | i | 13 | nt | nt | nt | nt
C=CCN(CC=C)C(=O)C(=O)c1ccn(-c2c(C)csc2C(=O)OC)c1 | i | i | i | i | i | 22 | nt | nt | nt | nt
COc1ccccc1S(=O)(=O)Nc1cc(C)nn1-c1ccc(C)cc1 | i | i | i | i | i | 28 | nt | nt | nt | nt
CCOC(=O)/C(=N/Nc1ccccc1)c1csc(Nc2ccccc2)n1 | i | i | i | i | i | -3 | nt | nt | nt | nt
